Results reported in publication PMC11900868 (Science Advances, 2025).

Tested on: CCl4-induced liver fibrosis mice
Assay: Res treatment of CCl4-induced liver fibrosis, histology and immunohistochemistry
Type: in vivo, male Balb/c mice
Conditions: CCl4 10 weeks then discontinued; 10 mg/kg intraperitoneal twice a week
How it was run: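 Fibrosis induced in male Balb/c mice by intraperitoneal 20% CCl4 in olive oil twice weekly: 0.1 ml week 1, 0.15 ml week 2, 0.2 ml thereafter. After 10 weeks, CCl4 stopped and resveratrol given intraperitoneally at 10 mg/kg twice weekly for 1 or 3 weeks. Liver sections stained with H&E and Sirius red, plus α-SMA and FAP immunostaining. Percent positive area quantified; mean ± SD, ANOVA.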

Oc1ccc(/C=C/c2cc(O)cc(O)c2)cc1 [Res, resveratrol]
fibrotic tissue, HSCs activation and FAP expression after 1 week of treatment: significant reduction in fibrotic tissue, HSCs activation, and FAP expression levels
fibrotic tissue, HSCs activation and FAP expression after 3 weeks of treatment: all parameters approached normal levels
